From PubChem
An excerpt weighted towards active compounds, which were near 1.8% of everything screened.
ARNT-TACC3 inh: disruptors of ARNT/TACC3 protein interaction, primary screen, biochemical, AlphaScreen, single concentration | Transforming acidic coiled-coil-containing protein 3 (Homo sapiens), Q9Y6A5 | AlphaScreen His-ARNT PAS-B/GST-TACC3 binding, luminescence; TACC3 fragment carries E629A point mutation | inhibition, % at 9.99 µM | actives 0.66% (n = 390,000);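 active = mean inhibition of replicates at least 50% and at least half of replicates each reaching 50%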;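 note: 0% = complete ARNT plus TACC3 wells and 100% = ARNT alone without TACC3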
TCR CD3 inh: inhibitors of human TCR-CD3 interaction, primary screen, biochemical, fluorescence, TAMRA-labeled TCR probe; actives 0.37% (n = 360,000); inhibition, % at 9.4 µM; T-cell receptor (TCR); AID 651800, 2012; in the data active = inhibition above about 19%;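 note: recombinant mutant TCR 2C K166C tagged with TAMRA read by polarization; 0% = receptor in buffer alone and 100% = receptor with positive control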
HTRA1 inhibitor: HTRA1 serine protease inhibitors, primary screen, biochemical, fluorescence polarization, HTS. actives 0.5% (n = 340,000). AID 504803, 2011. inhibition, % at 5.96 µM. recombinant HTRA1, FP-rhodamine activity-based probe. Q92743; in the data active = inhibition above about 36%;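 note: 0% = enzyme with DMSO and 100% = wells lacking enzyme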
ABHD4 inh: ABHD4 inhibitors, primary screen, biochemical, fluorescence polarization, mouse; actives 0.54% (n = 370,000); AID 720543, 2013; purified mABHD4, FP-Rh probe fluorescence polarization; inhibition, % at 8.92 µM;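 active = inhibition exceeding the mean over every tested compound plus 3 SD, cut at about 30% in these data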;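 note: 0% = plate median of compound wells and 100% = S159A mutant with DMSO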
Target sequence (Q8VD66 whole entry, looked up): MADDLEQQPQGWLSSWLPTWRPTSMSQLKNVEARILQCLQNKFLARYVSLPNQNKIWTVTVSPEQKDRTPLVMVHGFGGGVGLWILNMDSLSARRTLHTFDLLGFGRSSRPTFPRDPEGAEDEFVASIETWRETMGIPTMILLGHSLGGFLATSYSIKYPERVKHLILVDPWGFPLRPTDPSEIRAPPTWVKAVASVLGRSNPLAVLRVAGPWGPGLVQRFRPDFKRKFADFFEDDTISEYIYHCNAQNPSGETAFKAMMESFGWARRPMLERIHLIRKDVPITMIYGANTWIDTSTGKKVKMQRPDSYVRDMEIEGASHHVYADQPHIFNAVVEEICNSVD
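Test system: mABHD4 protein; Read-out basis: % inhibition; Incubation: 45 min + 60 min at 25 °C; Repeats: single replicate; Technique: fluorescence polarization with parallel and perpendicular emission, 525/598 nm; Compound: 8.92 µM, single dose; Benchmarks: full inhibition S159A mutant plus DMSO, zero as sample-well median.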
SIAE primary: human SIAE inhibitors, primary screen, biochemical, fluorescence polarization, FP-Rh probe, 1536-well HTS; Sialate O-acetylesterase (Homo sapiens), Q9HAT2; SIAE FP-Rh probe binding; inhibition, % at 9.66 µM; actives 0.69% (n = 370,000); AID 1053197, 2014;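 active = inhibition above a cutoff: mean of compounds within the control limits plus 3 SD of those, cut at about 17% in these data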;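 note: 0% = plate median of compound wells and 100% = probe without SIAE protein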
HTRA1 inh conf: HTRA1 protease inhibitors, retest, confirmation, biochemical, fluorescence polarization. shares compounds with HTRA1 inhibitor. recombinant HTRA1, FP-rhodamine activity-based probe. inhibition, % at 5.96 µM. actives 66% (n = 1,600). AID 540248, 2011;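 active = mean inhibition over three repeats above a set limit taken from the earlier primary screen, cut at about 37% in these data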;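 note: 0% = HTRA1 with DMSO and 100% = wells lacking HTRA1; inhibitors block probe binding so polarization drops and inhibition rises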
* = called active by the depositor.

Results for Cc1nc(CNC(=O)CC2C(=O)NCCN2Cc2cccc(Oc3ccccc3)c2)cs1 (stereo unspecified) ?
TCR CD3 inh: -5; HTRA1 inhibitor: 44*; ABHD4 inh: -5; SIAE primary: 7; HTRA1 inh conf: -14

Results for CC(=O)OC(C)C1C2=C(C(=O)CC1(C)O)C(=O)c1c(ccc(-c3ccc4c(c3O)C(=O)C3=C(C4=O)C(C(C)OC(C)=O)C(C)(O)CC3=O)c1O)C2=O (stereo unspecified) ?
ARNT-TACC3 inh: 2; TCR CD3 inh: 0; HTRA1 inhibitor: 48*; ABHD4 inh: 47*; SIAE primary: 1; HTRA1 inh conf: 87*

Results for O=C(N[C@H]1CC[C@H](CCNS(=O)(=O)c2ccc(Cl)cc2)O[C@H]1CO)c1ccccn1 ?
ARNT-TACC3 inh: -3

How did O=C(C[C@@H]1CC[C@@H](NC(=O)c2ccc(F)cc2)[C@@H](CO)O1)NCCc1ccccc1 do in these assays?
ARNT-TACC3 inh: -18

Results for O=C(O)c1ccc(Nc2nc(-c3ccccc3)cs2)cc1 ?
ARNT-TACC3 inh: 0; TCR CD3 inh: 3; HTRA1 inhibitor: 5; ABHD4 inh: 12; SIAE primary: 5

What do the screens show for `Cc1noc(C)c1S(=O)(=O)N(C)C[C@H]1OCCCC[C@@H](C)Oc2ccc(NC(=O)Nc3cccc4ccccc34)cc2C(=O)N([C@@H](C)CO)C[C@@H]1C`?
ARNT-TACC3 inh: -7

How did O=C(O)C[C@H]1CC[C@H](NC(=O)Nc2cc(F)ccc2F)[C@@H](CO)O1 do in these assays?
ARNT-TACC3 inh: -12

Results for CC(C)NC(=S)N/N=C/c1cc(Br)ccc1O ?
ARNT-TACC3 inh: 53*; TCR CD3 inh: 9; HTRA1 inhibitor: 37*; ABHD4 inh: 8; SIAE primary: 16; HTRA1 inh conf: 49*

How did COc1ccc(S(=O)(=O)Nc2ccc3c(c2)C(=O)N([C@H](C)CO)C[C@H](C)[C@H](CN(C)C)O3)cc1 do in these assays?
ARNT-TACC3 inh: -5

How did Oc1ccc(-c2nc3ccc4ccccc4c3c3c2CCC3)cc1O do in these assays?
ARNT-TACC3 inh: 2; TCR CD3 inh: -3; HTRA1 inhibitor: 41*; ABHD4 inh: 15; SIAE primary: -2; HTRA1 inh conf: 56*

How did O=C(Oc1c(Cl)cc(Cl)c2cccnc12)c1ccco1 do in these assays?
ARNT-TACC3 inh: 15; TCR CD3 inh: 3; HTRA1 inhibitor: 59*; ABHD4 inh: 16; SIAE primary: 7; HTRA1 inh conf: 54*

How did Cc1ccccc1N=Cc1cccc(O)c1O do in these assays?
ARNT-TACC3 inh: -4; HTRA1 inhibitor: 49*; HTRA1 inh conf: 32

Results for O=C(c1cc(-c2ccccc2)on1)N1CCc2ccccc2C1 ?
ARNT-TACC3 inh: -14; TCR CD3 inh: -1; HTRA1 inhibitor: -24; ABHD4 inh: 0; SIAE primary: -6

Results for O=C(O)C1CC=CCC1C(=O)N1CCN(c2nc(-c3ccccc3)c3ccccc3n2)CC1 (stereo unspecified) ?
ARNT-TACC3 inh: -10; TCR CD3 inh: 1; HTRA1 inhibitor: -19; ABHD4 inh: 10; SIAE primary: 3

What do the screens show for `Cc1ccccc1-c1ccc2c(c1)O[C@@H](CN(C)CC1CC1)[C@@H](C)CN([C@H](C)CO)S2(=O)=O`?
ARNT-TACC3 inh: 7

Results for CN(C)c1ccc(C=c2c3ccccc3n3c2c2ccccc2[n+]3C)cc1 ?
ARNT-TACC3 inh: 11; TCR CD3 inh: 31*; HTRA1 inhibitor: 87*; ABHD4 inh: 58*; SIAE primary: 17*; HTRA1 inh conf: 90*

What do the screens show for `O=c1cc(CN2CCN(Cc3ccccc3)CC2)c2ccc(O)c(O)c2o1`?
ARNT-TACC3 inh: 13; TCR CD3 inh: 11; HTRA1 inhibitor: 61*; ABHD4 inh: 19; SIAE primary: 1; HTRA1 inh conf: 70*

What do the screens show for `COc1c(-c2ccc(O)c(O)c2)oc2cc(O)cc(O)c2c1=O`?
ARNT-TACC3 inh: 17; TCR CD3 inh: 16; HTRA1 inhibitor: 37*; ABHD4 inh: 21; SIAE primary: 2; HTRA1 inh conf: 48*

Results for Oc1c(Cl)cc(Cl)c2cccnc12 ?
TCR CD3 inh: -3; HTRA1 inhibitor: 48*; ABHD4 inh: 11; SIAE primary: 23*; HTRA1 inh conf: 56*

How did Cc1ccc2c(Cl)cc(Cl)c(O)c2n1 do in these assays?
TCR CD3 inh: -4; HTRA1 inhibitor: 40*; ABHD4 inh: 5; SIAE primary: 11; HTRA1 inh conf: 47*

Results for COc1cccc2c1NC(C(=O)O)C1CC=CC21 (stereo unspecified) ?
ARNT-TACC3 inh: -12; HTRA1 inhibitor: 62*; HTRA1 inh conf: 61*

What do the screens show for `COc1cc(/C=C(\C#N)C(=O)c2ccc(O)c(O)c2)cc(I)c1O`?
ARNT-TACC3 inh: 51*; TCR CD3 inh: 23*; HTRA1 inhibitor: 41*; ABHD4 inh: -6; SIAE primary: -10; HTRA1 inh conf: 30

Results for CCCCCCCCCCCCC/C=C/[C@@H](O)[C@@H](N)CO ?
ARNT-TACC3 inh: -4; TCR CD3 inh: 10; HTRA1 inhibitor: 38*; ABHD4 inh: 20; SIAE primary: -1; HTRA1 inh conf: 67*

What do the screens show for `CN1CCN(S(=O)(=O)c2ccc(NC(=O)c3ccccc3Cl)cc2)CC1`?
ARNT-TACC3 inh: 0; TCR CD3 inh: -5; HTRA1 inhibitor: 1; ABHD4 inh: -5; SIAE primary: -2

How did Cc1cccc(OCC(=O)NCc2ccccc2)c1 do in these assays?
ARNT-TACC3 inh: -10; TCR CD3 inh: 0; HTRA1 inhibitor: 2; ABHD4 inh: 9; SIAE primary: -5

How did O=C(Nc1ccccc1)N1C[C@H]2[C@@H](c3ccccc31)[C@@H](CO)N2C(=O)c1ccccc1F do in these assays?
ARNT-TACC3 inh: -5

What do the screens show for `C[C@@H]1CCCCO[C@H](CN(C)Cc2ccncc2)[C@@H](C)CN([C@H](C)CO)C(=O)c2cc(NC(=O)Nc3ccc4c(c3)OCO4)ccc2O1`?
ARNT-TACC3 inh: -4

What do the screens show for `Cc1ccc2nc(-c3ccccc3N)[nH]c2c1`?
ARNT-TACC3 inh: -10; TCR CD3 inh: -3; HTRA1 inhibitor: -9; ABHD4 inh: 1; SIAE primary: 0
